Data set [1] relates to Candida albicans. Briefly: Antifungal activity against Candida albicans SUCC 625 after 24 to 48 hrs by broth microdilution method. The data set is classed as functional.
The subject of data set [2] is Candida albicans. Put plainly: Antifungal activity against Candida albicans ATCC 1905 after 24 to 48 hrs by broth microdilution method. The data set is classed as functional. Background: Broth dilution looks for growth in wells or tubes with falling amounts of substance.
In data set [3] the test system is Candida albicans. Briefly: Antifungal activity against Candida albicans ATCC 1912 after 24 to 48 hrs by broth microdilution method. Type of data set: functional.
The subject of data set [4] is Aspergillus flavus. Put plainly: Antifungal activity against Aspergillus flavus ATCC 64025 after 24 to 48 hrs by broth microdilution method. The data set is classed as functional.
In data set [5] the test system is Candida albicans. Put plainly: Antifungal activity against Candida albicans SUCC 2303 after 24 to 48 hrs by broth microdilution method. Type of data set: functional.
Data set [6] has as its system Staphylococcus aureus. Put plainly: Antibacterial activity against Staphylococcus aureus MRSA198 clinical isolate-3 measured after 18 to 20 hrs by microbroth dilution method. Type of data set: functional. Conditions: MRSA198 isolate-3.
For data set [7], the system named is Aspergillus flavus. Put plainly: Antifungal activity against Aspergillus flavus ATCC 204304 measured after 72 hrs by agar dilution method. Type of data set: functional. Conditions: ATCC 204304, 72 h. Summed up: (§1)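 Agar dilution on Sabouraud dextrose agar, with compounds at […] to 0.78 μM in twofold steps. Fungal suspensions at 10 CFU/mL as printed were applied to the compound-containing plates. Incubation at 35°C; MIC read after 72 h. Three experiments.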
In general terms: In agar dilution, organisms are placed on agar that contains the substance at set levels.

Another data set has as its system Escherichia coli. Briefly: Antibacterial activity against Escherichia coli ATCC 25922 measured after 18 to 20 hrs by microbroth dilution method. The data set is classed as functional. Summed up: (§2)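 Inoculum from a 4–6-h broth adjusted to 0.5 McFarland, final 5 × 10⁵ CFU/mL. Incubation at 35°C for 18–20 h. MIC taken as the lowest concentration giving complete inhibition of visible growth; three experiments.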

For the next data set, the system named is Salmonella typhimurium. Put plainly: Antibacterial activity against Salmonella typhimurium ATCC 14028 measured after 18 to 20 hrs by microbroth dilution method. Conditions: Salmonella enterica. Type of data set: functional, Salmonella enterica subsp. enterica serovar Typhimurium. Summed up: as §2
Data set [8] concerns Staphylococcus epidermidis. Briefly: Antibacterial activity against Staphylococcus epidermidis ATCC 12228 after 18 to 20 hrs by microbroth dilution method. Type of data set: functional. The method, boiled down: as §2
Data set [9] deals with Staphylococcus aureus. Put plainly: Antibacterial activity against Staphylococcus aureus ATCC 11632 after 18 to 20 hrs by microbroth dilution method. Type of data set: functional. The method, boiled down:
as §2

Data set [10] deals with Staphylococcus aureus. Put plainly: Antibacterial activity against Staphylococcus aureus MRSA198 clinical isolate-2 measured after 18 to 20 hrs by microbroth dilution method. The data set is classed as functional. Conditions: MRSA198 isolate-2.
Data set [11] has as its system Aspergillus niger. Briefly: Antifungal activity against Aspergillus niger ATCC 439 measured after 72 hrs by agar dilution method. The data set is classed as functional. Conditions: ATCC 439, 72 h. The method, boiled down: as §1
The next data set has as its system Bacillus subtilis. Briefly: Antibacterial activity against Bacillus subtilis ATCC 11774 after 18 to 20 hrs by microbroth dilution method. Type of data set: functional. Summed up:
as §2

A further data set concerns Pseudomonas aeruginosa. Briefly: Antibacterial activity against Pseudomonas aeruginosa […] measured after 18 to 20 hrs by microbroth dilution method. The data set is classed as functional. Summed up: as §2
Data set [12] is described as follows: Cytotoxicity against mouse RAW264.7 cells assessed as growth inhibition at 50 ug/mL after 120 hrs by MTT assay relative to control. Conditions: read-out: GI. The data set is classed as cell-based. The method, boiled down: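 RAW 264.7 mouse macrophages were seeded at 25,000 cells/well and left to attach overnight. Compound in DMSO was added from a 200× concentrate, in duplicate wells, to a 50 μg/mL test level; DMSO served as control. Exposure 120 h at 37°C in 5% CO₂. MTT (4 mg/mL in PBS) was added for 4 h, formazan dissolved in DMSO, and absorbance read at 560 nm. Viability expressed as % of untreated cells, mean ± SE of at least three independent experiments.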

Another data set deals with Saccharomyces cerevisiae. Put plainly: Antifungal activity against Saccharomyces cerevisiae SH 20 after 72 hrs by agar dilution method. The data set is classed as functional. Conditions: SH 20, 72 h. The method, boiled down:
as §1

A further data set deals with Klebsiella pneumoniae. Put plainly: Antibacterial activity against measured after Klebsiella pneumoniae ATCC 4352 measured after 18 to 20 hrs by microbroth dilution method. The data set is classed as functional. The method, boiled down: as §2
Data set [13] has as its system Candida albicans. Briefly: Antifungal activity against Candida albicans ATCC 7754 after 72 hrs by agar dilution method. Type of data set: functional. Conditions: ATCC 7754, 72 h. The method, boiled down: as §1
Data set [14] has as its system Staphylococcus aureus. Briefly: Antibacterial activity against Staphylococcus aureus MRSA198 clinical isolate-1 measured after 18 to 20 hrs by microbroth dilution method. Type of data set: functional. Conditions: MRSA198 isolate-1.
The nature of data set [15]: Antioxidant activity assessed as DPPH radical scavenging activity measured after 30 mins by spectrophotometric method. The data set is classed as functional. (In general: DPPH is a stable violet radical that fades when it is reduced.)
The subject of data set [16] is Aspergillus niger. Put plainly: Antifungal activity against Aspergillus niger NCIM1196 by standard agar method. Type of data set: functional.
The test system of data set [17] is Candida albicans. Briefly: Antifungal activity against Candida albicans NCIM3471 by standard agar method. Type of data set: functional.

Converted amounts (≈) assume the structure as drawn. Where only a bound is given, the exact number is not on record here.

The MIC is the lowest concentration found to suppress growth. The low end stands for a more susceptible organism, the high end for a less susceptible organism. As usually defined, the IC50 is the point on the concentration scale where inhibition reaches its midpoint.

As to `N#CC1=C(N)Oc2ccc3ccccc3c2C1c1ccccc1` (stereo not given), the MIC in the data set with Candida albicans [1], against Candida albicans [2], in the data set with Candida albicans [3], in the data set with Aspergillus flavus [4] and in the data set with Candida albicans [5] was > 1 µg/mL each time.
In the case of `COc1ccc(C2C(C#N)=C(N)Oc3cc(OCc4cn([C@@H]5O[C@H](COC(C)=O)[C@@H](OC(C)=O)[C@H](OC(C)=O)[C@H]5OC(C)=O)nn4)ccc32)cc1OC` (stereo not given in full), the MIC against Staphylococcus aureus [6] is 50 µM (≈ 36.8 µg/mL); with Aspergillus flavus [7], 3.12 µM (≈ 2.3 µg/mL); against Escherichia coli, 6.25 µM (≈ 4.6 µg/mL); against Salmonella typhimurium it was 400 µM (≈ 294 µg/mL); in [8] it was 1.56 µM (≈ 1.15 µg/mL); against Staphylococcus aureus [9], 25 µM (≈ 18.4 µg/mL). Moreover, the MIC was determined as 50 µM (≈ 36.8 µg/mL) with Staphylococcus aureus [10]; 200 µM (≈ 147 µg/mL) in the data set with Aspergillus niger [11]; 25 µM (≈ 18.4 µg/mL) in the data set with Bacillus subtilis; 12.5 µM (≈ 9.2 µg/mL) against Pseudomonas aeruginosa; 25 µM (≈ 18.4 µg/mL) against Saccharomyces cerevisiae; 25 µM (≈ 18.4 µg/mL) in the data set on Klebsiella pneumoniae. In addition, the figures for the MIC with Candida albicans [13] and against Staphylococcus aureus [14] were 6.25 µM (≈ 4.6 µg/mL) and 25 µM (≈ 18.4 µg/mL), respectively. In data set [12], the inhibition at 120 h, 50 ug/mL turned out to be 21.9%.
With `Cc1cc(C(C)(C)C)c(O)c(C(C)(C)C)c1` [BUTYLATED HYDROXYTOLUENE], the IC50 in data set [15] amounted to 16.47 µg/mL (≈ 74.7 µM).
On the same count and under the same terms, then `CCOC(=O)c1cc2ccc(OCc3cn(Cc4ccc([N+](=O)[O-])cc4)nn3)cc2oc1=O`, with 15 µg/mL (≈ 33.3 µM).
Take `OC(Cn1cncn1)(Cn1cncn1)c1ccc(F)cc1F` [FLUCONAZOLE]: the MIC turned out to be 0.78 µM (≈ 0.239 µg/mL) against Aspergillus flavus [7]; 12.5 µg/mL (≈ 40.8 µM) against Aspergillus niger [16]; 1.56 µM (≈ 0.478 µg/mL) in the data set on Aspergillus niger [11]; 12.5 µg/mL (≈ 40.8 µM) against Candida albicans [17]; 0.78 µM (≈ 0.239 µg/mL) against Saccharomyces cerevisiae; 0.78 µM (≈ 0.239 µg/mL) against Candida albicans [13].
Take `CCOC(=O)c1cc2ccc(OCc3cn(Cc4ccc(F)cc4)nn3)cc2oc1=O`: the MIC stood at 25 µg/mL (≈ 59 µM) against Aspergillus niger [16] and 12.5 µg/mL (≈ 29.5 µM) in the data set on Candida albicans [17].

The values are drawn from ChEMBL document CHEMBL4390647, “Efficient click chemistry towards novel 1H-1,2,3-triazole-tethered 4H-chromene-d-glucose conjugates: Design, synthesis and evaluation of in vitro antibacterial, MRSA and antifungal activities” (Eur J Med Chem, 2019).
